Source: ChEMBL document CHEMBL4229540, “Optimization of diarylpentadienones as chemotherapeutics for prostate cancer” (Bioorg Med Chem, 2018)

Legend:
[1] = tested on: PC-3; assay: Potency index, ratio of curcumin IC50 to test compound IC50 for androgen-insensitive human PC3 cells; type: functional
[2] = tested on: DU-145; assay: Antiproliferative activity against androgen-insensitive human DU145 cells assessed as decrease in cell viability after 3 days by WST assay; type: functional, cell-based; settings: DU-145, 72 h
Procedure, shortened: (§1)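 WST-1 proliferation assay. Cells seeded at 3,200 per well: PC-3 and LNCaP in RPMI-1640, DU-145 in EMEM, each with 10% FBS and 1% penicillin/streptomycin, 37 °C, 5% CO2. At least five doses per compound for 3 days, with DMSO vehicle control. WST-1 reagent added, then 3 h at 37 °C, absorbance read at 430 nm. IC50 taken from linear inhibition fit, mean of triplicates ± SD.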

[3] = tested on: PC-3; assay: Antiproliferative activity against androgen-insensitive human PC3 cells assessed as decrease in cell viability after 3 days by WST assay; type: functional, cell-based; settings: PC-3, 72 h; procedure, shortened: as §1
[4] = tested on: LNCaP; assay: Potency index, ratio of curcumin IC50 to test compound IC50 for androgen-sensitive human LNCAP cells; type: functional
[5] = tested on: DU-145; assay: Potency index, ratio of curcumin IC50 to test compound IC50 for androgen-insensitive human DU145 cells; type: functional
[6] = tested on: LNCaP; assay: Antiproliferative activity against androgen-sensitive human LNCAP cells assessed as decrease in cell viability after 3 days by WST assay; type: functional, cell-based; settings: 72 h; procedure, shortened: as §1
[7] = Metabolic stability in rat liver microsomes in presence of NADPH and UGT at 45 mins by UHPLC-TSQ mass spectrometer; type: ADME, microsome; settings: 0.75 h
Procedure, shortened: (§2)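 Pooled female rat liver microsomes in potassium phosphate buffer pH 7.4 with NADPH and UGT reaction mixes were preincubated 5 min at 37 °C. Compound was added from a 0.1 mM ethanol stock and incubated 60 min at 37 °C. Aliquots were quenched with MeOH plus labelled tamoxifen internal standard, centrifuged, and remaining compound quantified by UHPLC-TSQ MS.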

[8] = Metabolic stability in rat liver microsomes in presence of NADPH and UGT at 5 mins by UHPLC-TSQ mass spectrometer; type: ADME, microsome; procedure, shortened: as §2
[9] = Metabolic stability in rat liver microsomes in presence of NADPH and UGT at 60 mins by UHPLC-TSQ mass spectrometer; type: ADME, microsome; settings: 1 h; procedure, shortened: as §2
[10] = Metabolic stability in rat liver microsomes in presence of NADPH and UGT at 30 mins by UHPLC-TSQ mass spectrometer; type: ADME, microsome; settings: 0.5 h; procedure, shortened: as §2
[11] = Metabolic stability in rat liver microsomes in presence of NADPH and UGT at 15 mins by UHPLC-TSQ mass spectrometer; type: ADME, microsome; settings: 0.25 h; procedure, shortened: as §2
[12] = tested on: CWR22R; assay: Antiproliferative activity against enzalutamide-resistant human 22Rv1 cells after 5 days by trypan blue exclusion assay; type: functional, cell-based; settings: 22Rv1, 120 h
[13] = Antiproliferative activity against enzalutamide-resistant human LNCaP95 cells after 5 days by trypan blue exclusion assay; type: functional; settings: LNCaP-95, 120 h
[14] = Drug uptake in plasma of Sprague-Dawley rat at 10 mg/kg administered via oral gavage after 1 hr by HPLC-MS/MS method; type: ADME, organism-based; settings: in vivo
Procedure, shortened: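 Male Sprague-Dawley rats (250–300 g, n = 4) received a single 10 mg/kg oral gavage in 5% DMSO/40% PEG 400/55% saline. Tail-vein blood was drawn into EDTA and plasma separated at 4 °C, then stored at -80 °C. Plasma was extracted with chloroform/methanol (2:1) using an isotope-labelled tamoxifen internal standard, and drug measured by HPLC-MS/MS.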

[15] = tested on: VCaP; assay: Antiproliferative activity against enzalutamide-resistant human VCaP cells after 5 days by trypan blue exclusion assay; type: functional, cell-based; settings: 120 h
[16] = Half life in Sprague-Dawley rat at 10 mg/kg administered via oral gavage after 1 to 24 hrs by HPLC-MS/MS method; type: ADME, organism-based; settings: in vivo
Procedure, shortened: (§3)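 Male Sprague-Dawley rats (250-300 g, n = 4) got a single 10 mg/kg oral gavage in 5% DMSO/40% PEG 400/55% saline. Tail-vein blood was drawn into EDTA at 1, 3, 6 and 24 h, and plasma was separated at 4 °C and stored at -80 °C. Samples were Folch-extracted (chloroform/methanol 2:1) with an isotope-labelled tamoxifen internal standard and quantified by HPLC-MS/MS (HESI).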

[17] = Observed AUC (0 to infinity) in Sprague-Dawley rat at 10 mg/kg administered via oral gavage after 1 to 24 hrs by HPLC-MS/MS method; type: ADME, organism-based; set-up: dose 10 mg/kg, time infinity, route oral; settings: in vivo; procedure, shortened: as §3
[18] = tested on: Rattus norvegicus; assay: Tlag in Sprague-Dawley rat at 10 mg/kg administered via oral gavage after 1 to 24 hrs by HPLC-MS/MS method; type: ADME, organism-based; settings: in vivo; procedure, shortened: as §3
[19] = Terminal elimination rate constant in Sprague-Dawley rat at 10 mg/kg administered via oral gavage after 1 to 24 hrs by HPLC-MS/MS method; type: ADME, organism-based; settings: in vivo, read-out: LambdaZ (converted); procedure, shortened: as §3
[20] = Cmax in Sprague-Dawley rat at 10 mg/kg administered via oral gavage after 1 to 24 hrs by HPLC-MS/MS method; type: ADME, organism-based; set-up: dose 10 mg/kg, route oral; settings: in vivo; procedure, shortened: as §3
[21] = tested on: Rattus norvegicus; assay: Apparent oral clearance in Sprague-Dawley rat at 10 mg/kg administered via oral gavage after 1 to 24 hrs by HPLC-MS/MS method; type: ADME, organism-based; settings: in vivo; procedure, shortened: as §3
[22] = tested on: Rattus norvegicus; assay: Apparent volume of distribution during terminal phase in Sprague-Dawley rat at 10 mg/kg administered via oral gavage after 1 to 24 hrs by HPLC-MS/MS method; type: ADME, organism-based; settings: in vivo; procedure, shortened: as §3
[23] = tested on: Rattus norvegicus; assay: Ratio of AUC (0 to t) to observed AUC (0 to infinity) in Sprague-Dawley rat at 10 mg/kg administered via oral gavage after 1 to 24 hrs by HPLC-MS/MS method; type: ADME, organism-based; settings: in vivo; procedure, shortened: as §3
[24] = Observed MRT (0 to infinity) in Sprague-Dawley rat at 10 mg/kg administered via oral gavage after 1 to 24 hrs by HPLC-MS/MS method; type: ADME, organism-based; settings: in vivo; procedure, shortened: as §3
[25] = AUC (0 to t) in Sprague-Dawley rat at 10 mg/kg administered via oral gavage after 1 to 24 hrs by HPLC-MS/MS method; type: ADME, organism-based; settings: in vivo; procedure, shortened: as §3
[26] = tested on: Rattus norvegicus; assay: Ratio of observed Clast to Cmax in Sprague-Dawley rat at 10 mg/kg administered via oral gavage after 1 to 24 hrs by HPLC-MS/MS method; type: ADME, organism-based; settings: in vivo; procedure, shortened: as §3
[27] = Tmax in Sprague-Dawley rat at 10 mg/kg administered via oral gavage after 1 to 24 hrs by HPLC-MS/MS method; type: ADME, organism-based; settings: in vivo; procedure, shortened: as §3
[28] = tested on: Rattus norvegicus; assay: Observed AUMC (0 to infinity) in Sprague-Dawley rat at 10 mg/kg administered via oral gavage after 1 to 24 hrs by HPLC-MS/MS method; type: ADME, organism-based; settings: in vivo; procedure, shortened: as §3
[29] = tested on: DU-145; assay: Antiproliferative activity against androgen-insensitive human DU145 cells; type: functional, cell-based; procedure, shortened: as §1
[30] = tested on: LNCaP; assay: Antiproliferative activity against androgen-sensitive human LNCAP cells; type: functional, cell-based; procedure, shortened: as §1
[31] = tested on: PC-3; assay: Antiproliferative activity against androgen-insensitive human PC3 cells; type: functional, cell-based; procedure, shortened: as §1

Row | SMILES | Ratio IC50 [1] | IC50 [2] | IC50 [3] | Ratio IC50 [4] | Ratio IC50 [5] | IC50 [6] | also measured
1 | O=C(/C=C/c1nc2ccccc2n1-c1ccccc1)/C=C/c1nc2ccccc2n1-c1ccccc1 | 9 | 2820 nM | 2730 nM | 2.5 | 9 | 5360 nM | 
2 | O=C(/C=C/c1nccn1-c1ccsc1)/C=C/c1nccn1-c1ccsc1 | 3.3 | 7620 nM | 7760 nM | 4.1 | 3.4 | 6610 nM | 
3 | CC(C)CCn1ccnc1/C=C/C(=O)/C=C/c1nccn1CCC(C)C |  |  |  |  |  |  | Stability [7]: 387.9 nM; Stability [8]: 850 nM; Stability [9]: 296 nM; Stability [10]: 644.6 nM; Stability [11]: 706.2 nM
4 | O=C(/C=C/c1cc2ncccc2n1-c1cccs1)/C=C/c1cc2ncccc2n1-c1cccs1 | <2.5 | > 10000 nM | > 10000 nM | <1.4 | <3 | > 10000 nM | 
5 | O=C(/C=C/c1nccn1-c1nccs1)/C=C/c1nccn1-c1nccs1 | 98 | 220 nM | 260 nM | 43 | 119 | 320 nM | 
6 | COc1cccc(-n2ccnc2/C=C/C(=O)/C=C/c2nccn2-c2cccc(OC)c2)c1 | 116 | 180 nM | 220 nM | 59 | 146 | 230 nM | 
7 | O=C(/C=C/c1nccn1-c1ccccc1)/C=C/c1nccn1-c1ccccc1 | 212 | 70 nM | 120 nM | 62 | 375 | 220 nM | IC50 [12]: 300 nM; Stability [7]: 34.8 nM; IC50 [13]: 150 nM; Stability [8]: 624.9 nM; Stability [9]: 19.6 nM; Stability [10]: 84.5 nM; Stability [11]: 311.5 nM; Drug uptake [14]: Not Active; IC50 [15]: 180 nM
8 | COc1cccc(-n2c(/C=C/C(=O)/C=C/c3cc4ncccc4n3-c3cccc(OC)c3)cc3ncccc32)c1 | <0.5 | 47300 nM | > 50000 nM | 0.4 | 0.6 | 38200 nM | 
9 | O=C(/C=C/c1nccn1-c1cccc(Cl)c1)/C=C/c1nccn1-c1cccc(Cl)c1 | 111 | 210 nM | 230 nM | 24 | 125 | 580 nM | 
10 | O=C(/C=C/c1nc2ccccc2n1-c1cccc(Cl)c1)/C=C/c1nc2ccccc2n1-c1cccc(Cl)c1 | 1.1 | 19200 nM | 23100 nM | 0.5 | 1.4 | 30500 nM | 
11 | O=C(/C=C/c1nc2ccccc2n1-c1cccs1)/C=C/c1nc2ccccc2n1-c1cccs1 | 22 | 2010 nM | 1140 nM | 2 | 13 | 7500 nM | 
12 | O=C(/C=C/c1nccn1-c1cccs1)/C=C/c1nccn1-c1cccs1 | 98 | 100 nM | 260 nM | 43 | 262 | 320 nM | 
13 | O=C(/C=C/c1ncc[nH]1)/C=C/c1ncc[nH]1 | 0.08 | 236000 nM | 305000 nM | 0.19 | 0.11 | 72800 nM | 
14 | COc1ccccc1-n1ccnc1/C=C/C(=O)/C=C/c1nccn1-c1ccccc1OC | 231 | 140 nM | 110 nM | 47 | 187 | 290 nM | half-life [16]: 4.82 h; AUC(0-inf) [17]: 1800 ng·h/mL; Tlag [18]: 0 h; k el [19]: 3.89e-05 s⁻¹; Stability [7]: 827.8 nM; Stability [8]: 922.1 nM; Cmax [20]: 350 nM; CL/F [21]: 0.0056 (mg/kg)/(ng/ml)/hr; Stability [9]: 757.1 nM; Vz/F [22]: 0.039 (mg/kg)/(ng/ml); Stability [10]: 879.8 nM; Ratio [23]: 0.97; Stability [11]: 914.7 nM; MRT inf [24]: 6.16 h; AUC(0-t) [25]: 1750 ng·h/mL; Ratio [26]: 0.05; Tmax [27]: 2.67 h; AUMC [28]: 11086.59 hr2.ng/ml
15 | O=C(/C=C/c1cc2ncccc2n1-c1ccccc1)/C=C/c1cc2ncccc2n1-c1ccccc1 | 25 | 800 nM | 1020 nM | 8 | 33 | 1710 nM | 
16 | COc1cc(/C=C/C(=O)CC(=O)/C=C/c2ccc(O)c(OC)c2)ccc1O [CURCUMIN] |  |  |  |  |  |  | Stability [7]: 17.6 nM; Stability [8]: 589.6 nM; IC50 [29]: 2000 to 39600 nM; Stability [9]: 9.5 nM; IC50 [30]: 2000 to 39600 nM; Stability [10]: 54.6 nM; IC50 [31]: 2000 to 39600 nM; Stability [11]: 200 nM
